Measured values from PMC3086766 (Bioconjugate chemistry, 2011).
Values joined by “and” are separate entries in the source; they are usually repeats but may differ in a detail not shown here. Equal values may be shown once.

Experiments:
[1] = test system: male ICR mice; assay: In-vivo biodistribution study in mice; set-up: species or system mouse; details: for Blood uptake / Bone uptake / Brain uptake / Heart uptake / Kidney uptake / Liver uptake / Lung uptake / Muscle uptake / Pancreas uptake / Skin uptake / Spleen uptake: iv tail vein; for in vivo de-fluorination (from bone (femur) values): within 30 min post injection
Summary of the method: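 Normal male ICR mice (20–25 g), 6 per group, under isoflurane (1–2%, 1 L oxygen/min). Each received 25 μCi radiotracer in 0.15 mL saline via lateral tail vein. Killed by cardiac excision under anesthesia at 2 and 30 min. Organs weighed and gamma-counted. Percent dose per gram calculated against counts of 1.0% of initial dose, taken from 100-fold diluted injectate aliquots.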

[2] = target: AD plaques (β-amyloid plaques) in human brain tissue homogenates (Homo sapiens, UniProt P05067); assay: In vitro competition binding assay against [18F]-AV-45 in AD brain homogenates
Sequence of AD plaques (β-amyloid plaques) in human brain tissue homogenates (P05067 672-713 limits assumed): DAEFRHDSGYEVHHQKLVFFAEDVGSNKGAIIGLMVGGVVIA
Summary of the method: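 Gray matter from human Alzheimer's brain sections with plaques, homogenized in PBS pH 7.2 (20–50 μg per tube). Incubated with [18F]-AV-45 and competitor (10−5–10−10 M, serially diluted in PBS with 0.1% BSA) in 1 mL final, 37 °C for 120 min. IMPY 600 nM defined nonspecific binding. Bound and free separated by vacuum filtration. Ki by nonlinear regression; n = 5–6.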

Compound	Blood uptake ([1]; 2 min post injection) [% dose/gram]	Bone uptake ([1]; 2 min post injection) [% dose/gram]	Brain uptake ([1]; 2 min post injection)	Heart uptake ([1]; 2 min post injection) [% dose/gram]	Kidney uptake ([1]; 2 min post injection) [% dose/gram]	Liver uptake ([1]; 2 min post injection) [% dose/gram]	Lung uptake ([1]; 2 min post injection) [% dose/gram]	Muscle uptake ([1]; 2 min post injection) [% dose/gram]	Pancreas uptake ([1]; 2 min post injection) [% dose/gram]	Skin uptake ([1]; 2 min post injection) [% dose/gram]	Spleen uptake ([1]; 2 min post injection) [% dose/gram]	Blood uptake ([1]; 30 min post injection) [% dose/gram]	Bone uptake ([1]; 30 min post injection) [% dose/gram]	Brain uptake ([1]; 30 min post injection)	Heart uptake ([1]; 30 min post injection) [% dose/gram]	Kidney uptake ([1]; 30 min post injection) [% dose/gram]	Liver uptake ([1]; 30 min post injection) [% dose/gram]	Lung uptake ([1]; 30 min post injection) [% dose/gram]	Muscle uptake ([1]; 30 min post injection) [% dose/gram]	Pancreas uptake ([1]; 30 min post injection) [% dose/gram]	other results
CNc1ccc(/C=C/c2ccc(OCCOCCOCCNC(=O)CO/N=C/c3ccc(OCCOCCOCCF)nc3)nc2)cc1 [[^18F]23, 2-((E)-(6-(2-(2-(2-fluoroethoxy)ethoxy)ethoxy)pyridin-3-yl)methyleneaminooxy)-N-(2-(2-(2-(5-((E)-4-(methylamino)styryl)pyridin-2-yloxy)ethoxy)ethoxy)ethyl)acetamide]	9.34 ± 1.37	2.00 ± 0.33	1.69 % dose/gram and 1.69 ± 0.44 % dose/gram	13.1 ± 3.08	14.1 ± 2.85	22.2 ± 3.99	7.09 ± 1.37	1.32 ± 0.50	5.13 ± 1.08	0.79 ± 0.20	4.81 ± 1.18	4.94 ± 0.91	2.27 ± 0.41	0.96 ± 0.16 % dose/gram	3.72 ± 0.84	6.83 ± 1.93	19.1 ± 3.65	3.53 ± 0.38	1.56 ± 0.27	2.28 ± 0.48	Skin uptake ([1]; 30 min post injection): 1.50 ± 0.25 % dose/gram; Spleen uptake ([1]; 30 min post injection): 3.57 ± 0.68 % dose/gram; in vivo de-fluorination (from bone (femur) values) [1]: very little de-fluorination; Ki [2]: 11.8 ± 3.06 nM
CNc1ccc(/C=C/c2ccc(OCCOCCOCCOCCOCCOCCNC(=O)CO/N=C/c3ccc(OCCOCCOCCF)nc3)nc2)cc1 [[^18F]24, 2-((E)-(6-(2-(2-(2-fluoroethoxy)ethoxy)ethoxy)pyridin-3-yl)methyleneaminooxy)-N-(17-(5-((E)-4-(methylamino)styryl)pyridin-2-yloxy)-3,6,9,12,15-pentaoxaheptadecyl)acetamide]	4.19 ± 1.04	1.76 ± 0.31	0.48 % dose/gram and 0.48 ± 0.12 % dose/gram	12.3 ± 1.79	15.4 ± 3.54	29.4 ± 5.09	3.70 ± 1.06	1.42 ± 0.46	3.32 ± 0.58	1.14 ± 0.44	3.11 ± 0.45	2.81 ± 0.22	1.62 ± 0.10	0.92 % dose/gram and 0.92 ± 0.11 % dose/gram	4.17 ± 0.61	7.78 ± 0.85	10.9 ± 1.17	2.43 ± 0.33	2.01 ± 0.21	2.22 ± 0.23	Skin uptake ([1]; 30 min post injection): 1.78 ± 0.13 % dose/gram; Spleen uptake ([1]; 30 min post injection): 1.63 ± 0.19 % dose/gram; in vivo de-fluorination (from bone (femur) values) [1]: very little de-fluorination
